Reference: ChEMBL document CHEMBL1138529, “Efficacy, pharmacokinetics, and metabolism of tetrahydroquinoline inhibitors of Plasmodium falciparum protein farnesyltransferase” (Antimicrob Agents Chemother, 2007)
Activity calls are given as the source filed them.

Experiments:
[1] = target: 5-hydroxytryptamine receptor 3A (Homo sapiens) (UniProt P46098); assay: Inhibition of 5HT3 receptor at 10 uM
Procedure, shortened: (§1)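 Radioligand displacement screen by a contractor across 50 receptors, ion channels and transporters, test compound at 10 μM; decrease in specific ligand binding expressed as percentage, with >50% decrease taken as significant.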

[2] = target: Muscarinic acetylcholine receptor M3 (Homo sapiens) (UniProt P20309); assay: Inhibition of muscarinic M3 receptor at 10 uM
Procedure, shortened: (§2)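 Radioligand displacement at a contract lab across a panel of 50 receptors, ion channels and transporters, single test concentration 10 μM; loss of specific ligand binding reported as percent, with >50% decrease counted as significant.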

Rattus norvegicus [3] = assay: Toxicity in Plasmodium berghei NK65 infected Sprague-Dawley rat assessed as effect on glucose levels at 50 mg/kg, perorally administered every 8 hrs for 3 days; assay type: organism-based; parameters: dose 50 mg/kg, route oral; conditions: in vivo, po
Procedure, shortened: (§3)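 Female Sprague-Dawley rats, 10-12 weeks, n = 3 per schedule. Dosed 50 mg/kg by oral gavage every 8 h or every 12 h for 72 h. At the end of dosing, blood was sent to a clinical laboratory for complete blood counts, white cell differentials, electrolytes, glucose, renal function, liver enzymes and cholesterol.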

[4] = AUC in BALB/c mouse at 50 mg/kg, po; assay type: ADME, organism-based; parameters: dose 50 mg/kg, route oral; conditions: plasma
Procedure, shortened: (§4)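 Three female BALB/c mice (lines for mice, 8–10 weeks) or three female Sprague-Dawley rats (10–12 weeks) per group; 50 mg/kg oral gavage in 3% EtOH-7% Tween 80-90% normal saline. Plasma sampled at set times (tail bleed in mice, saphenous vein in rats), extracted with acetonitrile plus internal standard, quantified by LC/MS; AUC as mean of three animals.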

[5] = target: Muscarinic acetylcholine receptor M1 (Homo sapiens) (UniProt P11229); assay: Inhibition of muscarinic M1 receptor at 10 uM; procedure, shortened: as §2
[6] = target: Histamine H2 receptor (Homo sapiens) (UniProt P25021); assay: Inhibition of histamine H2 receptor at 10 uM; procedure, shortened: as §2
[7] = Inhibition of somatostatin receptor at 10 uM
Procedure, shortened: (§5)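 Radioligand displacement screen at a 10 μM test concentration, run by a contract lab across a panel of 50 receptors, pharmacologically active ion channels and transporters. The read-out is the decrease in specific radiolabeled ligand binding, expressed as a percentage. A decrease above 50% was considered significant.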

[8] = target: C-X-C chemokine receptor type 2 (Homo sapiens) (UniProt P25025); assay: Inhibition of CXCR2 receptor at 10 uM; procedure, shortened: as §1
Rattus norvegicus [9] = assay: Toxicity in Plasmodium berghei NK65 infected Sprague-Dawley rat assessed as effect on electrolyte levels at 50 mg/kg, perorally administered every 8 hrs for 3 days; assay type: organism-based; parameters: dose 50 mg/kg, route oral; conditions: in vivo, po; procedure, shortened: as §3
[10] = target: D(2) dopamine receptor (Homo sapiens) (UniProt P14416); assay: Inhibition of dopamine D2S receptor at 10 uM; procedure, shortened: as §2
[11] = target: Adenosine receptor A3 (Homo sapiens) (UniProt P0DMS8); assay: Inhibition of adenosine A3 receptor at 10 uM; procedure, shortened: as §1
Rattus norvegicus [12] = assay: Toxicity in Plasmodium berghei NK65 infected Sprague-Dawley rat assessed as effect on liver enzyme levels at 50 mg/kg, perorally administered every 12 hrs for 3 days; assay type: organism-based; parameters: dose 50 mg/kg, route oral; conditions: in vivo, po, in the assay text read “every 8 hrs” for “every 12 hrs”; procedure, shortened: as §3
Rattus norvegicus [13] = assay: Toxicity in Plasmodium berghei NK65 infected Sprague-Dawley rat assessed as effect on blood counts at 50 mg/kg, perorally administered every 8 hrs for 3 days; assay type: organism-based; parameters: dose 50 mg/kg, route oral; conditions: in vivo, po; procedure, shortened: as §3
[14] = target: Histamine H1 receptor (Homo sapiens) (UniProt P35367); assay: Inhibition of histamine H1 receptor at 10 uM; procedure, shortened: as §2
[15] = Elimination half life in Sprague-Dawley rat at 50 mg/kg, po; assay type: ADME, organism-based; parameters: dose 50 mg/kg, route oral; conditions: in vivo, read-out: beta t1/2
Procedure, shortened: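 50 mg/kg by oral gavage in 3% EtOH-7% Tween 80-90% normal saline to groups of three females (BALB/c mice, 8–10 weeks, tail bleed; Sprague-Dawley rats, 10–12 weeks, saphenous vein). Plasma extracted with acetonitrile/internal standard, LC/MS; means of three animals. Oral elimination half-life depends on absorption rate as well as elimination.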

Rattus norvegicus [16] = assay: Toxicity in Sprague-Dawley rat at 50 mg/kg, po; assay type: organism-based; parameters: dose 50 mg/kg, route oral; conditions: in vivo
Procedure, shortened: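 Female Sprague-Dawley rats, 10-12 weeks, three per group. 50 mg/kg oral gavage in 3% EtOH-7% Tween 80-90% normal saline. Saphenous vein plasma sampled over time, and animals observed for adverse reactions.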

[17] = target: Alpha-2A adrenergic receptor (Homo sapiens) (UniProt P08913); assay: Inhibition of alpha2 adrenergic receptor at 10 uM; procedure, shortened: as §2
Salmonella typhimurium = assay: Genotoxicity in Salmonella enterica serovar Typhimurium TA98 assessed as increase in number of revertants in presence of rat liver S9 fraction by Ames test; assay type: toxicity, organism-based; conditions: salmonella enterica subsp. enterica serovar typhimurium
Procedure, shortened: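 Liquid-culture Ames assay run by a contractor: S. Typhimurium TA98 and TA100 exposed for 96 h in histidine-free medium, with and without rat liver S9, at 5, 10, 50 and 100 μM (plus higher concentrations); growth read spectrophotometrically by pH-indicator colour change. Parallel bacterial cytotoxicity assay at same concentrations.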

Plasmodium falciparum = assay: Antiplasmodial activity against chloroquine-resistant Plasmodium falciparum K1 by [3H]hypoxanthine uptake; assay type: functional; conditions: read-out: ED50 (the source's name)
Procedure, shortened: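 Asynchronous cultures at 0.5% parasitemia and 0.5% hematocrit in RPMI 1640 with 20% heat-inactivated human A+ plasma, exposed to serially diluted inhibitor (top final 5 μM, from DMSO stock) under 5% CO2/5% O2/90% N2 at 37°C for 48 h. [3H]hypoxanthine was then added for 24 h and harvested counts were background-subtracted against DMSO-only controls. ED50 came from linear regression, as the mean of duplicates.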

[18] = target: Neuropeptide Y receptor type 2 (Homo sapiens) (UniProt P49146); assay: Inhibition of neuropeptide Y2 receptor at 10 uM; procedure, shortened: as §2
Rattus norvegicus [19] = assay: Toxicity in Plasmodium berghei NK65 infected Sprague-Dawley rat assessed as effect on white blood cell differentials at 50 mg/kg, perorally administered every 8 hrs for 3 days; assay type: organism-based; parameters: dose 50 mg/kg, route oral; conditions: in vivo, po; procedure, shortened: as §3
[20] = Oral bioavailability in Sprague-Dawley rat; assay type: ADME, organism-based; conditions: in vivo
Procedure, shortened: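 Female Sprague-Dawley rats, 10-12 weeks, three per group. Oral gavage at 50 mg/kg and jugular-catheter i.v. dose at 2 mg/kg, both in 3% EtOH-7% Tween 80-90% saline. Plasma taken over time, acetonitrile extraction with internal standard, LC/MS. Bioavailability computed as oral AUC/i.v. AUC.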

[21] = AUC in Sprague-Dawley rat at 50 mg/kg, po; assay type: ADME, organism-based; parameters: dose 50 mg/kg, route oral; conditions: plasma; procedure, shortened: as §4
[22] = Inhibition of Plasmodium falciparum protein farnesyltransferase by SPA method
[23] = Metabolic stability in mouse liver microsomes; assay type: ADME, Microsome
Procedure, shortened: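 Pooled female liver microsomes at 0.5 mg/ml in 0.1 M potassium phosphate pH 7.4, 3 mM MgCl2, 1 mM EDTA, with NADPH regenerating system (1 mM NADP+, 5 mM glucose-6-phosphate, 1 U/ml G6PDH). Preincubated 10 min at 37°C, then compound added to 1 μM final. Time points quenched with 3 volumes acetonitrile plus internal standard; parent quantified by LC/MS; half-life reported.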

[24] = Inhibition of L-type calcium channel at verapamil site at 10 uM; procedure, shortened: as §5
Rattus norvegicus [25] = assay: Toxicity in Plasmodium berghei NK65 infected Sprague-Dawley rat assessed as effect on white blood cell differentials at 50 mg/kg, perorally administered every 12 hrs for 3 days; assay type: organism-based; parameters: dose 50 mg/kg, route oral; conditions: in vivo, po; procedure, shortened: as §3

Muscarinic acetylcholine receptor M3 (Homo sapiens), sequence (P20309 whole entry, looked up): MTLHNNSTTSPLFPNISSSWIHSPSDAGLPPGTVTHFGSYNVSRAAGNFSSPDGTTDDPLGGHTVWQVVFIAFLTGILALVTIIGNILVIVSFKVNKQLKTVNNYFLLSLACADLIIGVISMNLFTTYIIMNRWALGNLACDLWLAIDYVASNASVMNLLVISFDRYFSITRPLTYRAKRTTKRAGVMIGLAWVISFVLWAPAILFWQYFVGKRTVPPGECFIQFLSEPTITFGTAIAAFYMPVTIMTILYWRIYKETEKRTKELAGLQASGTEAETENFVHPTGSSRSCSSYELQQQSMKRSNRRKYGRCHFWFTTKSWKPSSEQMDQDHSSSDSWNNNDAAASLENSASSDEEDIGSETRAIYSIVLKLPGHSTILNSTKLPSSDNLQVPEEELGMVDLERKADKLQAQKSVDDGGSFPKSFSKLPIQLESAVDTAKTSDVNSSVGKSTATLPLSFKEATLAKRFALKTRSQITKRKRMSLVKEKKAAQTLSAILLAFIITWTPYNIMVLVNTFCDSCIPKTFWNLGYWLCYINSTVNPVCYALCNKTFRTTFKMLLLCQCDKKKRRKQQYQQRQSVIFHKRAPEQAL
Neuropeptide Y receptor type 2 (Homo sapiens), sequence (P49146 whole entry): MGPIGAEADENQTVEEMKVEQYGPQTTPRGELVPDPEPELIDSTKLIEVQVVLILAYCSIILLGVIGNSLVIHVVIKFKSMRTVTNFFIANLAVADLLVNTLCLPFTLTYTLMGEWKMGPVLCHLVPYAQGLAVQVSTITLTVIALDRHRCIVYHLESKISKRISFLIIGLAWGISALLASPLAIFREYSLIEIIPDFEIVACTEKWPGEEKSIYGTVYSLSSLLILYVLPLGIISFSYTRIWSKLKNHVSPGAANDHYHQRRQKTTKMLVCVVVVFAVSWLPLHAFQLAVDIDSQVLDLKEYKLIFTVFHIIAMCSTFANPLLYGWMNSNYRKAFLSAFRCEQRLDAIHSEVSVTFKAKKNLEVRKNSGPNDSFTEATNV
Alpha-2A adrenergic receptor (Homo sapiens), sequence (P08913 whole entry): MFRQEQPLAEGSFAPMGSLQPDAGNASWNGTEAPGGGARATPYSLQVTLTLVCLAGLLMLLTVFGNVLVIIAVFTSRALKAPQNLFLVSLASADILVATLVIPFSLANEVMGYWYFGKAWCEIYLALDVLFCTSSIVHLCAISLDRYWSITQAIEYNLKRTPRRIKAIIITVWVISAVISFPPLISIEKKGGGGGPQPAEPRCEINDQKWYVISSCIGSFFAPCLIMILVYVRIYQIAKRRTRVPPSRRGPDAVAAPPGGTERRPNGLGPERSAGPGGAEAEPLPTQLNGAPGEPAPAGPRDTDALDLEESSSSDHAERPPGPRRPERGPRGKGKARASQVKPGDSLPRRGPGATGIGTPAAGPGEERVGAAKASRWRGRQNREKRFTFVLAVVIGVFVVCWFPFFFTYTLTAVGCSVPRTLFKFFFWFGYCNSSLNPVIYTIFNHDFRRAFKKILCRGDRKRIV
Histamine H2 receptor (Homo sapiens), sequence (P25021 whole entry): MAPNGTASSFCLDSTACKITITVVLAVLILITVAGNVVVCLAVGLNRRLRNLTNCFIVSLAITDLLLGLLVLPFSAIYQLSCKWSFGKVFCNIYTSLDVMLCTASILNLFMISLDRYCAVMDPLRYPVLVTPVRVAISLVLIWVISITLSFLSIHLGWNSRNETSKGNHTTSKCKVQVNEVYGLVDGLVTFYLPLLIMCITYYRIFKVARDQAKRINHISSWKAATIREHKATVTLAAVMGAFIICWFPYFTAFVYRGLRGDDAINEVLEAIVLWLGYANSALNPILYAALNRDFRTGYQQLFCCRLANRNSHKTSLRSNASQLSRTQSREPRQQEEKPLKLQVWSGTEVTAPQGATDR
Adenosine receptor A3 (Homo sapiens), sequence (P0DMS8 whole entry): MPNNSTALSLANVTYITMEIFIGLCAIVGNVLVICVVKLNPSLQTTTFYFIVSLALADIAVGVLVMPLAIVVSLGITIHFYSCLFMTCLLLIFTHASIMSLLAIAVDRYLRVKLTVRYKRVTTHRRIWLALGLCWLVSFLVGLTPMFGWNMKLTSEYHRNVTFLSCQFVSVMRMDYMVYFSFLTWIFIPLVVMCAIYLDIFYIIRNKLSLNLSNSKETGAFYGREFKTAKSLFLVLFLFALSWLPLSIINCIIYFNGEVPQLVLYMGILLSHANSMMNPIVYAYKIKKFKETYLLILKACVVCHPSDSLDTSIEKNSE
5-hydroxytryptamine receptor 3A (Homo sapiens), sequence (P46098 whole entry): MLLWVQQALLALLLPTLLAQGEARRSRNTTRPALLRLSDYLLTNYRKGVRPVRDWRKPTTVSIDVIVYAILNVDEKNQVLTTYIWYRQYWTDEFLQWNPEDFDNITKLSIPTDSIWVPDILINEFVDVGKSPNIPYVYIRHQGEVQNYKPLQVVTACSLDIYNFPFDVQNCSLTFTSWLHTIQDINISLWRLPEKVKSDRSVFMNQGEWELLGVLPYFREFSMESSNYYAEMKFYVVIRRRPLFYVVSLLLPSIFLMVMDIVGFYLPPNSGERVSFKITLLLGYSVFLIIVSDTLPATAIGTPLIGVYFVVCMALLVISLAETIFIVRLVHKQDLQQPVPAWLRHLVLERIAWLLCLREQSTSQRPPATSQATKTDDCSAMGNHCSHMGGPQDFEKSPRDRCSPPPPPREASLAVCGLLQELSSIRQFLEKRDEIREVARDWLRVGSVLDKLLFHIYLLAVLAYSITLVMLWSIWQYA
Histamine H1 receptor (Homo sapiens), sequence (P35367 whole entry): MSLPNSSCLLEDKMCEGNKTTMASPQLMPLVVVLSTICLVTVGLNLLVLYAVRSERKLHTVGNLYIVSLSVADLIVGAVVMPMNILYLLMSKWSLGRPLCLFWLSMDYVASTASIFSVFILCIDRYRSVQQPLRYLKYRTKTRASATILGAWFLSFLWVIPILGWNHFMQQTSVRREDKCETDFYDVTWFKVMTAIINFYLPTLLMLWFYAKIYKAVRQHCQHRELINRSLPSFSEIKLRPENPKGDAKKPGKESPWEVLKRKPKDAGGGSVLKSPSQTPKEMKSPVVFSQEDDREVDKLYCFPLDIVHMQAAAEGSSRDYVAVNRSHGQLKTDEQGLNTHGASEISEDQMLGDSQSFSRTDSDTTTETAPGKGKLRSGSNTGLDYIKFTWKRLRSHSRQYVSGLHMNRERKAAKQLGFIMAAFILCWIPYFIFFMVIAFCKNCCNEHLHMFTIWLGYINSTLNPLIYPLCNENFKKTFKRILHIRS
C-X-C chemokine receptor type 2 (Homo sapiens), sequence (P25025 whole entry): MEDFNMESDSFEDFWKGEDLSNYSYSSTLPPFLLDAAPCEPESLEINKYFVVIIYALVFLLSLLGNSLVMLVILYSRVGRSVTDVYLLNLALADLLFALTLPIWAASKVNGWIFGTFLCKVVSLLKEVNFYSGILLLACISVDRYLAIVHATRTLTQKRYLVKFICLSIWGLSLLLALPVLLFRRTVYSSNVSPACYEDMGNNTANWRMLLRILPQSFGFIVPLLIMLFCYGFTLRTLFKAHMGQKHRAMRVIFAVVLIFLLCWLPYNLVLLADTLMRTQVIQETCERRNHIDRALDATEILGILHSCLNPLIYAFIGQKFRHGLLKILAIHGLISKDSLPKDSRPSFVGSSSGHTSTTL
Muscarinic acetylcholine receptor M1 (Homo sapiens), sequence (P11229 whole entry): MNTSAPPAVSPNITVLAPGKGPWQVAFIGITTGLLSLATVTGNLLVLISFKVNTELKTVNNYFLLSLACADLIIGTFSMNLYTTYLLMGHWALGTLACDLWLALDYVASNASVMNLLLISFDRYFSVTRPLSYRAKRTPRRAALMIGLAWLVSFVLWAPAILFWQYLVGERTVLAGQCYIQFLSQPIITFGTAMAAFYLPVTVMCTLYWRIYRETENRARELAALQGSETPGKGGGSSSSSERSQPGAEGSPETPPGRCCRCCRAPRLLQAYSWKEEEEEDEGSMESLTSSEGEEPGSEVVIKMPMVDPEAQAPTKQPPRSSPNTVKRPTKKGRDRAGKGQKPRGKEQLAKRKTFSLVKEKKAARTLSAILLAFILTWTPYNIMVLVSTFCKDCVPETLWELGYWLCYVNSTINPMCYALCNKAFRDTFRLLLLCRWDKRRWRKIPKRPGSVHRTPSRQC
D(2) dopamine receptor (Homo sapiens), sequence (P14416 whole entry): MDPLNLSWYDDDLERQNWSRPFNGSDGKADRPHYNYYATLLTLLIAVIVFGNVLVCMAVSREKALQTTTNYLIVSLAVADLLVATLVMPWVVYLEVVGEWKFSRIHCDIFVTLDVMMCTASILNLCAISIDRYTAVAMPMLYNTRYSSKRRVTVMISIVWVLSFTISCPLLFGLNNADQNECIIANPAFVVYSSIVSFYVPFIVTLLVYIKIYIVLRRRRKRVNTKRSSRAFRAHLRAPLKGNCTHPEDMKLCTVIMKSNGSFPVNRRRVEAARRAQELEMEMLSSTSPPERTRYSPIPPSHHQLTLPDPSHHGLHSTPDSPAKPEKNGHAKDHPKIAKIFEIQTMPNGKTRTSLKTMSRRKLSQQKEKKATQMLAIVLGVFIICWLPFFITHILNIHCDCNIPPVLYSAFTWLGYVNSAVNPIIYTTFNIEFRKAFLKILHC

COC(=O)N1CCC(CN(C2Cc3cc(C#N)ccc3N(Cc3cncn3C)C2)S(=O)(=O)c2ccccn2)CC1 (configuration not stated)
inhibition [1]: inactive
inhibition [2]: inactive
Activity (Rattus norvegicus [3]): Non-toxic
AUC [4]: 3.68 µM·h
inhibition [5]: 64%
inhibition [6]: inactive
inhibition [7]: inactive
inhibition [8]: inactive
Activity (Rattus norvegicus [9]): Non-toxic
inhibition [10]: inactive
inhibition [11]: inactive
Activity (Rattus norvegicus [12]): Non-toxic
Activity (Rattus norvegicus [13]): Non-toxic
inhibition [14]: inactive
half-life [15]: 41 min
Activity (Rattus norvegicus [16]): Non-toxic
inhibition [17]: inactive
Activity (Salmonella typhimurium): Non-toxic
EC50 (Plasmodium falciparum): 15 nM
inhibition [18]: inactive
Activity (Rattus norvegicus [19]): Non-toxic
bioavailability [20]: 82%
AUC [21]: 10.9 µM·h
IC50 [22]: 0.58 nM
half-life [23]: 5.8 min
inhibition [24]: inactive
Activity (Rattus norvegicus [25]): Non-toxic
